From PubChem BioAssay
In the library only some 6.7% were active in any assay of this set; here they are far more common.
GRIN3A LBD mod: modulators (binders) of human NR3A ligand-binding domain | Tm shift relative to glycine control, % at 25 µM | AID 1259313 | hit rate 2.5% among 340,000 | NR3A LBD differential scanning fluorimetry, Tm shift; 0% = protein alone, 100% = glycine-bound protein;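 active = melting temperature shift of at least 10% of the positive control shift, at one fixed dose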
CHOP inh: blocks CHOP induction under ER stress; CHO-K1 CHOP-promoter luciferase, tunicamycin-induced, 15-18 h; hit rate 3.8% among 220,000; inhibition, % at 10 µM;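 active = compounds that reduced the stress-induced luciferase reporter signal by more than about 70% of percent inhibition, limit read from the data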
T cruzi repl: blocks replication of Trypanosoma cruzi. T. cruzi beta-gal in NIH3T3, luminescence, 90 h. hit rate 1.4% among 300,000. inhibition, % (test concentration not listed);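 active = mean inhibition across valid replicates above about 55%, limit read from the data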;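 note: signal also drops with host cell toxicity which is not excluded here; higher percent means less beta-gal luminescence so fewer parasites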
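System: mouse NIH/3T3 fibroblasts infected with β-gal-expressing T. cruzi Tulahuen C4 / Input: NIH/3T3 cells, 5,000 per well / Buffer or medium: Low-serum DMEM with 2% FBS / Probe or stimulus: 5000 reporter trypomastigotes per well / Schedule: ≥90 h infection period, 3 h prior cell attachment / Measured by: GalScreen luminescence, 60 min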
CSC inhib: cancer stem cell inhibition; inhibition, % at 7.5 µM; cancer stem cell-like cells viability, luminescence; hit rate 1.1% among 300,000; in the data active = inhibition above about 75%; tested in HMLE shEcad cells
PREPL inhibitor: inhibits the human prolyl oligopeptidase-like enzyme; AID 2751; hit rate 0.68% among 320,000; inhibition, % at 5.96 µM; recombinant PREPL, fluorescence polarization activity-based probe; in the data active = inhibition above about 43%
Target sequence (Q4J6C6 whole entry, looked up): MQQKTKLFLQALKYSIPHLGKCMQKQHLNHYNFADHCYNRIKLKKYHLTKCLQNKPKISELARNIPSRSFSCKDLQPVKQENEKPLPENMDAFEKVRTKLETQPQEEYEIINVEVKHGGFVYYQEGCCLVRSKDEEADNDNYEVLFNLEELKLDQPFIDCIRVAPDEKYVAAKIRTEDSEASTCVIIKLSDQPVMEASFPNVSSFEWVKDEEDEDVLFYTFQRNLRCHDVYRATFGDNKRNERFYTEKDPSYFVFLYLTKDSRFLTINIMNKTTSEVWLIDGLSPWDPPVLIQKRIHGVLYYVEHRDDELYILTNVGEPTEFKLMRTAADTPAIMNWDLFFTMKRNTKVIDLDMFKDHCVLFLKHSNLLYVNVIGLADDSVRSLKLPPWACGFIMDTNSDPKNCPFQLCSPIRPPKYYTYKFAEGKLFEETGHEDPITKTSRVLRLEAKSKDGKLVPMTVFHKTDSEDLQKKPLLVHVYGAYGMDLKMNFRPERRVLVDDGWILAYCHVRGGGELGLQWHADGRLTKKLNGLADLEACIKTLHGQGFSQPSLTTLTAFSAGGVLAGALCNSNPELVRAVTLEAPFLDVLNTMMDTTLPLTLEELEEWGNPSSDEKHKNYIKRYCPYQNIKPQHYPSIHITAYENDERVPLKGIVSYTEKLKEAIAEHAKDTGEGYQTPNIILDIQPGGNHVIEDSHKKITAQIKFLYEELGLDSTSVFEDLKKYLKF
Beta apoptosis: blocks beta cell apoptosis; INS-1E cytokine-induced death, ATP luminescence, 48 h; percent of positive-control rescue, neutral wells zero; protection from apoptosis, % (concentration not given with the values); hit rate 0.8% among 300,000; AID 435005;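 active = Every replicate reaches about 75%, or at least half do and their mean reaches it too, limit read from the data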;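 note: higher means more ATP so stronger rescue from cytokine killing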
A number is an active result.

Screening CCN=C1SC(C(=O)Nc2ccc(Cl)c(Cl)c2)CC(=O)N1CC (stereo unspecified) returned GRIN3A LBD mod inactive, CHOP inh 74, T cruzi repl inactive, CSC inhib inactive, PREPL inhibitor inactive and Beta apoptosis inactive.
For C#CCn1c(=NC(=O)c2cc(-c3cccs3)nc3ccccc23)sc2cc(S(N)(=O)=O)ccc21 the results were GRIN3A LBD mod 15, CHOP inh inactive, T cruzi repl inactive, CSC inhib inactive, PREPL inhibitor inactive and Beta apoptosis inactive.
O=Cc1ccc(C(=O)OCC(=O)NCc2ccco2)cc1 was read as GRIN3A LBD mod inactive, CSC inhib inactive, PREPL inhibitor inactive and Beta apoptosis inactive.
`O=C(Nc1cccc(-c2cn3c(n2)SCC3)c1)c1ccc2ccccc2n1` gave GRIN3A LBD mod inactive, CHOP inh inactive, T cruzi repl inactive, CSC inhib inactive, PREPL inhibitor inactive and Beta apoptosis inactive.
CC[C@@H]1CC=C[C@H]2[C@H]1C(=O)N(Cc1ccccc1)[C@H]2c1ccc(OC)c(Cl)c1 was read as GRIN3A LBD mod inactive, CHOP inh inactive, T cruzi repl inactive, CSC inhib 77, PREPL inhibitor inactive and Beta apoptosis inactive.
For COC(=O)c1ccc(NC(=S)N(Cc2cccnc2)Cc2ccco2)cc1 the results were GRIN3A LBD mod inactive, CHOP inh inactive, T cruzi repl 72.6, CSC inhib inactive, PREPL inhibitor inactive and Beta apoptosis inactive.
CCN(CC)c1ccc(/C=C/c2nc3ccccc3s2)cc1 was read as CHOP inh inactive, T cruzi repl inactive, CSC inhib 90, PREPL inhibitor inactive and Beta apoptosis inactive.
`Cc1cc(C)c2nc(Cl)c(Cl)nc2c1` gave GRIN3A LBD mod inactive, CHOP inh inactive, T cruzi repl inactive, CSC inhib inactive, PREPL inhibitor inactive and Beta apoptosis inactive.
Screening O=C(NNC(=O)C1CC=CCC1)c1ccccc1Cl (stereo unspecified) returned GRIN3A LBD mod inactive, T cruzi repl inactive, CSC inhib inactive and Beta apoptosis inactive.
`CSc1ccccc1-n1nnnc1SCC(=O)Nc1ccccc1C` gave GRIN3A LBD mod 14, CHOP inh inactive, T cruzi repl inactive, PREPL inhibitor inactive and Beta apoptosis inactive.
O=C(/C=C/c1ccccc1[N+](=O)[O-])NCCc1ccc(F)cc1 was read as GRIN3A LBD mod inactive, CHOP inh inactive, T cruzi repl inactive, CSC inhib inactive, PREPL inhibitor inactive and Beta apoptosis inactive.
Screening C=CCn1c(Sc2ncc([N+](=O)[O-])s2)n[nH]c1=O returned GRIN3A LBD mod inactive, CHOP inh inactive, T cruzi repl inactive, CSC inhib 106, PREPL inhibitor inactive and Beta apoptosis inactive.
`Oc1ccccc1CN1CCCC(N2CCN(c3cccc(C(F)(F)F)c3)CC2)C1` (stereo unspecified) gave GRIN3A LBD mod inactive, T cruzi repl inactive and PREPL inhibitor inactive.
`CCCOC(=O)c1ccc(NC(=O)COC(=O)C2CCN(c3ccc(C(F)(F)F)cn3)CC2)cc1` gave GRIN3A LBD mod 21.
For O=C1CCC(C(=O)Nc2cccc(Br)c2)N1 (stereo unspecified) the results were GRIN3A LBD mod inactive, T cruzi repl inactive, CSC inhib inactive, PREPL inhibitor inactive and Beta apoptosis inactive.
For Cc1nc(S(=O)(=O)c2ccc(Cl)cc2)c(NCc2ccccc2)o1 the results were GRIN3A LBD mod inactive, CHOP inh inactive, T cruzi repl inactive, CSC inhib inactive, PREPL inhibitor inactive and Beta apoptosis inactive.
CCCC1=Nc2cc(C(=O)NCCCOCC)ccc2Sc2ccccc21 was read as GRIN3A LBD mod inactive, T cruzi repl inactive, CSC inhib inactive, PREPL inhibitor inactive and Beta apoptosis inactive.
Screening O=C(NCC(c1ccco1)N1CCCCC1)c1cccc(S(=O)(=O)Nc2ccc(F)cc2)c1 (stereo unspecified) returned GRIN3A LBD mod inactive.
Screening Cc1ccn2cc(-c3ccc(NC(=O)c4ccco4)cc3)nc2c1 returned GRIN3A LBD mod 29, CHOP inh inactive, T cruzi repl inactive, CSC inhib inactive, PREPL inhibitor inactive and Beta apoptosis inactive.
Screening Cc1nc2ccc(NC(=O)c3ccc([N+](=O)[O-])cc3)cc2s1 returned GRIN3A LBD mod inactive, CHOP inh inactive, T cruzi repl inactive, CSC inhib inactive, PREPL inhibitor inactive and Beta apoptosis inactive.
CCO/N=C(\C)c1c(O)c2ccccc2n(C)c1=O was read as GRIN3A LBD mod inactive, CHOP inh inactive, T cruzi repl inactive, CSC inhib inactive, PREPL inhibitor inactive and Beta apoptosis inactive.
Screening CCOC(=O)c1ccc(NC(=O)NNS(=O)(=O)c2cc(OC)ccc2OC)cc1 returned GRIN3A LBD mod inactive, T cruzi repl inactive, CSC inhib inactive, PREPL inhibitor inactive and Beta apoptosis inactive.
Screening COc1ccc(S(=O)(=O)N2CCC(C(=O)NCCC(=O)Nc3ccc(Cl)cc3)CC2)cc1 returned GRIN3A LBD mod inactive, T cruzi repl inactive, CSC inhib inactive, PREPL inhibitor inactive and Beta apoptosis inactive.
Screening CCCc1c(C(=O)NNc2cccc(Cl)c2)cnn1-c1ccccc1 returned GRIN3A LBD mod inactive, CHOP inh inactive, T cruzi repl inactive, CSC inhib 80, PREPL inhibitor inactive and Beta apoptosis inactive.
For O=S(=O)(NCc1cccs1)c1ccc(Br)cc1 the results were GRIN3A LBD mod inactive, T cruzi repl inactive, CSC inhib inactive and PREPL inhibitor inactive.
`COCC(=O)N1CCC(n2nccc2NC(=O)CCOc2ccccc2)CC1` gave GRIN3A LBD mod inactive, T cruzi repl inactive, CSC inhib inactive, PREPL inhibitor inactive and Beta apoptosis inactive.
For CCOC(=O)c1nncc(-c2ccccc2)n1 the results were GRIN3A LBD mod inactive, CSC inhib inactive, PREPL inhibitor inactive and Beta apoptosis inactive.
COc1ccc(/C=C2/SC(=S)N(CCCC(=O)Nc3ccc(O)cc3)C2=O)cc1OC was read as GRIN3A LBD mod inactive, T cruzi repl inactive, CSC inhib inactive, PREPL inhibitor inactive and Beta apoptosis inactive.
`O=C(CN1c2cccc3cccc(c23)S1(=O)=O)Nc1ccc(F)c(F)c1F` gave GRIN3A LBD mod inactive, CSC inhib inactive, PREPL inhibitor inactive and Beta apoptosis inactive.
Cn1c(C2CCCCC2)nc2c1c(=O)[nH]c(=O)n2Cc1ccccc1 was read as GRIN3A LBD mod inactive, CHOP inh 72, T cruzi repl inactive, CSC inhib inactive, PREPL inhibitor inactive and Beta apoptosis inactive.
`O=[N+]([O-])c1ccc(Sc2nccn2Cc2ccccc2)c([N+](=O)[O-])c1` gave GRIN3A LBD mod inactive, CHOP inh inactive, T cruzi repl 65, CSC inhib inactive, PREPL inhibitor inactive and Beta apoptosis inactive.
Screening CCOc1ccc2c(c1)C(C)=CC(C)(C)N2S(=O)(=O)c1ccc(NC(C)=O)cc1 returned GRIN3A LBD mod inactive, T cruzi repl 55, CSC inhib inactive, PREPL inhibitor inactive and Beta apoptosis inactive.
